Screening results from PubChem BioAssay.
Only a selection was taken, and hits are over-represented in it overall.
UCH37 inh: human UCH37 deubiquitinating enzyme inhibition | Q9Y5K5 | purified proteasome/UCH37, Ub-AMC cleavage fluorescence | inhibition, % (test concentration not listed) | actives 0.33% (n = 330,000);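 active = mean inhibition over replicate wells above about 20%, limit read from the data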
Target sequence (Q9Y5K5 whole entry, looked up): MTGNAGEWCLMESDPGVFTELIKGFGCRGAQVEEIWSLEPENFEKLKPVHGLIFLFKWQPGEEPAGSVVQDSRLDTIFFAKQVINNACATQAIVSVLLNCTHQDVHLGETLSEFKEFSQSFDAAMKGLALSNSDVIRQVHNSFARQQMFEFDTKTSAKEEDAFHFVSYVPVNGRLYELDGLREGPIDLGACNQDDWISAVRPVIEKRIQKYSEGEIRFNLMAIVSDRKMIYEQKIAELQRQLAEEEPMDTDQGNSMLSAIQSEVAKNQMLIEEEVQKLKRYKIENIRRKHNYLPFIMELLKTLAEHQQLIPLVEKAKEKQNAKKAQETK
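Material: human UCH37 enzyme supplied as purified proteasome complex. Measure: % inhibition of Ub-AMC cleavage fluorescence. Medium: pH 7.4 Tris-HCl (50 mM) with ovalbumin, ATP-MgCl2, DTT. Times: 30 min preincubation with enzyme, 25 min cleavage at room temperature. Detection: AMC fluorescence intensity at 355/460 nm.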
CHOP inh: blocks CHOP induction under ER stress | actives 3.8% (n = 220,000) | CHO-K1 CHOP-promoter luciferase, tunicamycin-induced, 15-18 h | AID 2732 | inhibition, % at 10 µM;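 active = compounds that reduced the stress-induced luciferase reporter signal by more than about 70% of percent inhibition, limit read from the data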
CTSL1 counter: counter-screen for PFM18AAP inhibitors: inhibitors of F. hepatica cathepsin L1; recombinant F. hepatica cathepsin L1, Z-Leu-Arg-MCA fluorescence; inhibition, % at 5.96 µM; actives 0.49% (n = 300,000); AID 1906;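 active = inhibition above the mean of all tested compounds plus 3 SD, set per screening campaign, cut at about 17% in these data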
UPR CHOP act: apoptotic UPR (CHOP) activation; CHO-CHOP luciferase reporter, luminescence; percent of tunicamycin response over DMSO baseline; activation, % at 10 µM; actives 0.34% (n = 330,000); AID 449763;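 active = at 10 µM dose, activation of 40% or more, normalized to positive control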
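System: CHO CHOP reporter cells. Amount: 500 cells per well. Buffer or medium: F12 medium, 10% FBS. Compound dosing: one dose, 10 µM in 0.5% DMSO. Incubation: 6 h compound exposure at 37 °C after overnight seeding. Technique: Steady-Glo luciferase luminescence. Benchmarks: tunicamycin and DMSO controls.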
XBP1 UPR activ: adaptive UPR (XBP1) activation. CHO-XBP1 luciferase reporter, IRE1-XBP1 UPR activation, luminescence; percent of tunicamycin response, DMSO as zero. activation, % at 20 µM. actives 0.33% (n = 330,000). AID 463104;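 active = versus positive control, 20 µM dose yields 30% or more activation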
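Signal: luciferase luminescence; Assay system: CHO-XBP1 luciferase reporter cells; Amount: one thousand reporter cells per well; Dosing: 20 µM single concentration, DMSO 1%; Benchmarks: high control tunicamycin 10 µg/mL final, low control DMSO vehicle only; Schedule: 6 h compound exposure at 37 °C, 5% CO2; Evaluation: percent activation relative to tunicamycin reference.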
Hits are given with their value; n = inactive; x = not tested or not shown.

SMILES	UCH37 inh	CHOP inh	CTSL1 counter	UPR CHOP act	XBP1 UPR activ
CCOC(=O)c1cc(C(O)(C(F)(F)F)C(F)(F)F)c(N=CN(C)C)o1	n	x	x	x	x
COc1ccc2c(c1)c1nc3ccccc3nc1n2CC(=O)OC(C)C	n	94	n	n	n
Cc1ccc(C(=O)NN=Cc2ccc(-c3ccccc3[N+](=O)[O-])o2)cn1	n	x	x	x	x
CC(=NNC(=O)c1cccc(F)c1)c1cccc(NC(=O)c2ccc(F)cc2)c1	n	x	x	x	x
Cc1sc2nc(CSc3ccc([N+](=O)[O-])cc3)[nH]c(=O)c2c1C	n	n	n	n	n
O=C1c2ccccc2C2=Nc3ccccc3SC(c3cccc(F)c3)C12 (stereo unspecified)	n	74	n	n	n
CCCCOC(=O)Nc1ccc(S(=O)(=O)Nc2nc(C)cc(C)n2)cc1	n	n	n	n	n
Cc1nc2cc(-c3ccc(Cl)cc3)nn2c(C)c1CCC(=O)NCc1ccco1	n	74	n	n	n
COC(=O)COc1ccc(C=NNS(=O)(=O)c2ccccc2)cc1	n	x	x	x	x
CCOC(=O)Cn1c(C)c(Br)c(=O)c2cccc(C)c21	n	92	n	n	n
C=CCn1c(SCCOc2ccccc2)nnc1C(C)NC(=O)c1ccccc1 (stereo unspecified)	n	n	n	n	n
Cc1cc(C)cc(NC(=O)C2CCCN(c3nc(C)cc(C)n3)C2)c1 (stereo unspecified)	n	70.4	n	n	n
CCCN1C(=O)C(=NOCC(=O)NCC(F)(F)F)c2ccccc21	n	x	x	x	x
CC(C)NS(=O)(=O)c1ccc(OCC(=O)Nc2ccc3c(c2)OCO3)c(Cl)c1	n	70	n	n	n
Cc1ccc(-c2cc(C(=O)OCC(=O)Nc3cc(C)on3)c3ccccc3n2)c(C)c1	n	89	n	n	n
Cc1[nH]n(-c2ccccc2)c(=O)c1N=Nc1nccs1	21	n	n	n	n
O=C1Nc2ccc(Br)cc2/C1=C/C1CC=CCC1 (stereo unspecified)	n	95	28	n	n
O=C(O)COc1ccccc1C=NNc1ccc(S(=O)(=O)Nc2ccc(Cl)cc2)cc1[N+](=O)[O-]	n	x	x	x	x
CC1CCc2nc(NC(=O)Nc3ccc4c(c3)OCO4)sc2C1 (stereo unspecified)	n	84.2	n	n	n
Cc1ccc[n+](CC(=O)Nc2ccc([N+](=O)[O-])cc2)c1	n	x	31	n	n
CCn1c(COc2ccccc2C)nnc1SCC(=O)CC(=O)Nc1ccccc1	n	n	24.6	n	n
Cc1nonc1NC(=O)CSc1nc(C2CCCCC2)nc2ccccc12	n	n	n	n	n
CC(NC(=O)CSc1nc2c(c(C(F)(F)F)n1)CCc1ccccc1-2)c1ccccc1 (stereo unspecified)	n	n	n	n	n
CC(C)(C)c1ccccc1OCC(=O)NCCC(=O)O	n	n	n	n	n
O=[N+]([O-])c1cccnc1NCCNc1ncc(C(F)(F)F)cc1Cl	n	75	n	n	n
SMILES	UCH37 inh	CHOP inh	CTSL1 counter	UPR CHOP act	XBP1 UPR activ
O=C(Cn1cnc2ccccc21)NN=Cc1ccccc1[N+](=O)[O-]	n	x	x	x	x
CN(C)/C=C/C(=O)c1ccc(Br)s1	n	n	n	n	n
COc1cc(/C=C2\CCC/C(=C\c3ccc(O)c(OC)c3)C2=O)ccc1O	n	x	n	n	n
COc1ccc(-c2cc(C(=O)OCC(=O)Nc3cc(C)on3)c3ccccc3n2)cc1OC	n	88	n	n	n
COc1ccc(C(=O)N2CCN(c3ccccc3OC)CC2)cc1	x	n	n	n	n
Cc1cccc(C)c1Nc1nnc(SCC(=O)Nc2ncc(C(F)(F)F)cc2Cl)s1	n	n	n	n	n
CCCCOc1ccc(C(C)NC(=O)CCS(=O)(=O)Cc2ccccc2F)cc1 (stereo unspecified)	n	71	n	n	n
O=C(Cn1nnc(-c2ccccc2NC(=O)c2cccs2)n1)Nc1ccccc1	n	80	n	n	n
O=C1CC(SC(=Nc2ccccc2)Nc2ccccc2)C(=O)N1c1ccc(Cl)c(Cl)c1 (stereo unspecified)	x	90.1	n	n	n
CC(=O)Nc1ccc(SCC(=O)c2cc(C)n(CC(F)(F)F)c2C)cc1	n	n	n	n	n
CCN(CC)c1ccc(/C=C2\C(=N)N3N=C(CC(=O)N4CCOCC4)SC3=NC2=O)cc1	21	x	n	n	n
O=C(NCc1cccnc1)c1ccc(COc2ccc(Cl)cc2)cc1	n	71	n	n	n
COc1ccc(CC(=O)NCC2(N3CCCCC3)CCCCC2)cc1	n	n	29	n	n
CC(=O)N1CC=C2C(C#N)=C(N)C(C#N)(C#N)C(CCc3ccccc3)C2C1 (stereo unspecified)	n	73	n	n	n
O=C(CSc1nnnn1-c1ccccc1)NCC1(N2CCCCC2)CCCCC1	n	x	x	n	n
Cc1ccc(NC(=O)c2cc(-c3ccco3)on2)cc1C	n	n	21	n	n
CC(=NOCC(=O)NCC(F)(F)F)c1cc2ccccc2o1	n	x	x	x	x
Cc1ccccc1C(=O)ON=Cc1c(N2CCOCC2)n(C)c2ccccc12	n	x	x	x	x
CCCCN(C(=O)c1ccco1)c1nnc(-c2cc(OC)c(OC)c(OC)c2)s1	n	73	n	n	n
Cn1c(C(C#N)=C(O)c2ccc(S(=O)(=O)N3CCCCC3)cc2)nc2ccccc21	n	x	x	x	x
CCOc1cccc(C2c3c(oc4ccccc4c3=O)C(=O)N2c2ccccn2)c1 (stereo unspecified)	n	n	n	n	n
CCOC(=O)C1(CCC(C)=NNC(N)=O)CC(C)(C)OC1=O (stereo unspecified)	n	x	x	x	x
Cc1ccc(OCC(=O)NN=C/C=C/c2ccco2)cc1C	n	x	x	x	x
NC(=O)C(c1ccc(Cl)cc1)c1ccc(Sc2ccc(Cl)cc2)nn1 (stereo unspecified)	n	82.9	n	n	n
COc1cccc(NC(=O)CCCOc2cc(=O)n(C)c3ccccc23)c1	n	n	n	n	n
SMILES	UCH37 inh	CHOP inh	CTSL1 counter	UPR CHOP act	XBP1 UPR activ
Cc1cc(C(=O)Nc2cnc3ccccc3c2)ccc1[N+](=O)[O-]	n	n	n	n	n
COC(=O)c1nn(-c2ccccc2)c(Cl)c1C=NO	n	x	x	x	x
O=C(NN=Cc1cc(Br)c(Br)o1)c1ccc2c(c1)OCCO2	n	x	x	x	x
O=C1Nc2ccccc2/C1=C/c1ccccc1Cl	n	x	n	n	n
Cc1ccc(C=NNC(=O)C(=O)NN=Cc2ccc(C)o2)o1	n	x	x	x	x
O=C(CON=Cc1ccc(OC(F)F)cc1)NC1CCCCCC1	n	x	x	x	x
Cc1nn(Cc2ccc(F)cc2)c(Cl)c1C=NNC(=O)c1ccccc1	n	x	x	x	x
O=C(Nc1ccccc1)ON=Cc1ccc(F)cc1	n	x	x	x	x
Cc1[nH]nc2c1C(=NO)CC(c1ccccc1)C2 (stereo unspecified)	n	x	x	x	x
N#C/C(=C(/O)COC(=O)CSc1ccc2ccccc2c1)c1nc2ccccc2[nH]1	n	92.1	n	n	n
O=C1N/C(=N\N=Cc2ccco2)SC1Cc1ccccc1[N+](=O)[O-] (stereo unspecified)	n	x	x	x	x
Nc1ccccc1C(=O)NCC1(c2ccccc2)CCCC1	n	x	18	n	n
CCc1sc(N(C(=O)Cc2ccccc2)c2ccc(F)cc2)nc1-c1ccccc1	24	n	n	n	n
COc1cc(C(=O)NN=C2CCS(=O)(=O)c3ccc(F)cc32)cc(OC)c1OC	n	x	x	x	x
